The source of these data is PubChem BioAssay AID602189 (Broad Institute, 2012).

By AC50 is commonly meant the midpoint of the concentration-response curve, whichever way the signal moves.

Test [1] can be described thus: C. albicans CaCi-17 growth inhibition, confirmation, clinical isolate, Alamar Blue, dry powder (AID 602189). The settings on record: C. albicans CaCi-17 growth, Alamar Blue fluorescence, 48 h; at 26 µM (top of the series). In short, it runs like this:
(§1)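 Material: fluconazole-resistant clinical isolate CaCi-17, whole fungal cells. Amount: inoculum OD600 0.00015. Medium: MOPS-buffered RPMI 1640 with uridine and glucose. Incubation: 48 h compound exposure, 37 °C, static, humidified. Signal: Alamar Blue fluorescence, 1:40 in PBS, read after 2 h. Evaluation: growth inhibition from decreased fluorescence.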
(Alamar Blue is a resazurin reagent that responds to reducing activity.)

The subject of test [2] is C. albicans CaCi-17 growth, Alamar Blue fluorescence, 48 h. Described as above. A digest of the protocol: as §1

Inconclusive results are not listed. Activity calls are given as the source filed them.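 How the source made its calls: active means signal drop in every repeat run, with half-maximal concentration at most twice the top valid concentration; inconclusive means the separate test runs give conflicting calls; inactive means inactive in every test run.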

As for `NC(=O)c1cccc(C(=O)Nc2nc(-c3ccc4c(c3)CCCC4)cs2)c1`, the activity change, negative = inhibition in test [1] was 21.1% (inactive). Turning to `C=CCNC(=S)N/N=C(\C)c1ccccn1`, the activity change, negative = inhibition in test [1] was -32.2% (inactive).

With `O=C(Oc1c(Cl)cc(Cl)c2cccnc12)c1ccco1`, in test [2], the AC50 is 1.5 µM. `Oc1c(C(c2ccc(Cl)cc2)N2CCCC2)ccc2cccnc12` (stereo not drawn): the AC50 in test [2] was 8.73 µM. Take `O=C(Nc1nnc(-c2ccc3c(c2)CCCC3)o1)c1ccc(Cl)cc1Cl`: in test [2], the AC50 was 17.3 µM. On the same count and under the same terms, under `Oc1c(CN2CCc3ccccc3C2)cc(Cl)c2cccnc12` stands 5.46 µM; under `O=C(Nc1nc(-c2ccccn2)cs1)c1ccc(Cl)s1`, 10.5 µM.

In the case of `CN1CCN(C(c2ccc(C(F)(F)F)cc2)c2ccc3cccnc3c2O)CC1` (stereo not drawn), the AC50 in test [2] was 7.72 µM. With `O=C(Nc1nnc(-c2ccc3c(c2)CCCC3)o1)c1ccccc1`, in test [2], the AC50 is 25.9 µM.

In the case of `Oc1c(C(c2ccccc2Cl)N2CCCCC2)ccc2cccnc12` (stereo not drawn), the AC50 in test [2] is 11.7 µM.

Regarding `O=C(Nc1nc(-c2ccc3c(c2)CCCC3)cs1)c1ccccc1`, the activity change, negative = inhibition in test [1] was -2.83% (inactive).

Consider `C/C(=N\NC(=O)c1cc2ccccc2cc1O)c1ccccn1`, for which the AC50 in test [2] was 5.54 µM. Consider `CCOC(=O)N1C(=O)C2(CCCCC2)N(c2ccc(C)cc2)C1=S`, for which the activity change, negative = inhibition in test [1] was -10.2% (inactive). For `O=C(NNC(=S)Nc1ccc(Cl)c(Cl)c1)c1ccccn1`, the AC50 in test [2] is 1.86 µM. Consider `O=C(Nc1nc(-c2ccccn2)cs1)c1ccccc1`, for which, in test [1], the activity change, negative = inhibition was 57.1% (inactive). Take `O=C(Nc1nc(-c2ccccn2)cs1)c1ccc(Br)s1`: the AC50 in test [2] was 4.94 µM. As for `O=C(Nc1nc(-c2ccccc2)cs1)c1ccc(Br)s1`, the activity change, negative = inhibition in test [1] is -6.92% (inactive). In the case of `Cc1ccc(C(=O)Nc2nnc(-c3ccccc3)o2)cc1C`, the activity change, negative = inhibition in test [1] was -7.38% (inactive).
